Calls of active or inactive are those of the source. The calls are words filed in the database; no cut-off is given here.

Data set [1] deals with Cathepsin S (Mus musculus, UniProt O70370). Nature of the data set: Inhibition of mouse cathepsin-S using Z-Val-Val-Arg-AMC as substrate up to 20 mins by fluorescence assay. A digest of the protocol:
(§1)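 Fluorogenic quenched-peptide cleavage assay. Enzymes at 1 nM in 100 mM potassium phosphate pH 6.5, 5 mM EDTA-Na, 0.001% Triton X-100 and 5 mM DTT. Enzyme was added to the compound dilutions, then 20 μM substrate started the reaction: Z-Val-Val-Arg-AMC, or Z-Leu-Arg-AMC for CatK. Fluorescence (ex 360/em 465 nm) was read over 20 min. IC50 is the mean of ≥2 independent experiments.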

Data set [2] concerns A20. Nature of the data set: Inhibition of ovalbumin-induced antigen presentation in mouse A20 cells treated 1 hr before ovalbumin addition incubated for 16 hrs followed by co-cultured with DO10.10 T-cell hybridoma cells for 24 hrs assessed as IL-2 production by luminex single-bead analysis. It is filed as functional, cell-based. The method, boiled down:
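A20 cells were seeded at 3 × 10⁵/mL and preincubated with compound for 1 h. Ovalbumin was then added (5 mg/mL final) for 16 h. Cells were washed three times with PBS, then DO10.10 T-cell hybridoma cells (2 × 10⁵/mL) were added. After 24 h, IL-2 was quantified by Luminex single-bead assay using two anti-IL-2 antibodies. IC50 is the mean of ≥2 independent experiments.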

Data set [3] in a line: Metabolic stability in NMRI mouse plasma assessed as compound remaining at 1000 ng/mL after 4 hrs. The settings on record: read-out: Stability. The class given is ADME, cell-free. The method, boiled down: (§2)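 Heparinized pooled NMRI mouse plasma was spiked with compound at 1000 ng/mL and incubated at 37 °C in an orbital shaker. Aliquots (n = 3 per time point) were taken at 2 min, 1 h and 4 h and analysed by LC−MS/MS.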

Data set [4] can be described thus: Half life in C57Bl/6 mouse at 2 mg/kg, iv. It is filed as ADME, organism-based. Further details: dose 2 mg/kg, route intravenous. The settings on record: in vivo. A digest of the protocol: (§3)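 Male C57Bl/6 mice, 8 weeks old, 24−29 g. Dosing was by oral gavage at 9 mg/kg as an aqueous microsuspension in gelatin/NaCl (7.5%/0.62%), or by iv bolus at 2 mg/kg in aqueous NaCl/30% 1-methyl-2-pyrrolidone. Terminal blood (n = 2 per time point) was collected into EDTA tubes and spun at 4 °C to obtain plasma. Plasma levels were measured by LC−MS/MS after acetonitrile precipitation. Values are the mean of two experiments.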

In data set [5] the target is Procathepsin L (Homo sapiens, UniProt P07711). Put plainly: Inhibition of human cathepsin-L using Z-Val-Val-Arg-AMC as substrate up to 20 mins by fluorescence assay. The method, boiled down: as §1
The test system of data set [6] is Mus musculus. Put plainly: Reduction of ovalbumin-induced IL-2 production in po dosed DO10.11 transgenic BALB/c mouse administered 30 mins before ovalbumin challenge measured after 4 hrs by luminex single-bead analysis. It is filed as functional. A digest of the protocol: (§4)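 DO10.11 BALB/c mice carrying a transgenic ovalbumin-peptide TCR were dosed orally with compound, then challenged iv with 1.0 mg low-endotoxin ovalbumin. Plasma IL-2 was measured at 4 h by Luminex bead assay using two anti-IL-2 antibodies. Groups had n = 8, and reduction was expressed versus the ovalbumin challenge group (ANOVA with Dunnett test).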

Data set [7] in a line: Clearance in C57Bl/6 mouse at 2 mg/kg, iv and 9 mg/kg, po. The class given is ADME, organism-based. As to conditions: in vivo. The method, boiled down: as §3
Data set [8] has as its target T1, Cathepsin K (Homo sapiens, UniProt P43235).
T1 sequence (P43235 whole entry): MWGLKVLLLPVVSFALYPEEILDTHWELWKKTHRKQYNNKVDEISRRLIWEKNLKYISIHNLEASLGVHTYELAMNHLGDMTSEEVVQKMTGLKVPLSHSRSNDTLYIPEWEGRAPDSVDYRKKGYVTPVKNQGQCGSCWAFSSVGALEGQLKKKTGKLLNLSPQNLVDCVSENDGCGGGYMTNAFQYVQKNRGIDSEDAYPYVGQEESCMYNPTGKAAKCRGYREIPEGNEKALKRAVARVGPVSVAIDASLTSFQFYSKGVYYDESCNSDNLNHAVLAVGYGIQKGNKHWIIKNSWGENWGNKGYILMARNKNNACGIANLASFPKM
Put plainly: Inhibition of human cathepsin-K using Z-Leu-Arg-AMC as substrate up to 20 mins by fluorescence assay. The method, boiled down:
as §1

Data set [9] deals with Mus musculus. Nature of the data set: Dose normalized AUC in C57Bl/6 mouse at 9 mg/kg, po. The class given is ADME, organism-based. Further details: dose 9 mg/kg, route oral. As to conditions: in vivo. The method, boiled down: as §3
A short description of data set [10]: Half life in C57Bl/6 mouse at 9 mg/kg, po. It is filed as ADME, organism-based. Further details: dose 9 mg/kg, route oral. The settings on record: in vivo. A digest of the protocol:
as §3

The target in data set [11] is Cathepsin B (Homo sapiens, UniProt P07858). Nature of the data set: Inhibition of human cathepsin-B using Z-Val-Val-Arg-AMC as substrate up to 20 mins by fluorescence assay. The method, boiled down: as §1
The target of data set [12] is Cathepsin S (Homo sapiens, UniProt P25774). Put plainly: Inhibition of human cathepsin-S using Z-Val-Val-Arg-AMC as substrate up to 20 mins by fluorescence assay. A digest of the protocol:
as §1

The subject of data set [13] is Mus musculus. Put plainly: Dose normalized AUC in C57Bl/6 mouse at 2 mg/kg, iv. It is filed as ADME, organism-based. Further details: dose 2 mg/kg, route intravenous. The settings on record: in vivo. The method, boiled down: as §3
Data set [14] can be described thus: Volume of distribution at steady state in C57Bl/6 mouse at 2 mg/kg, iv and 9 mg/kg, po. The class given is ADME, organism-based. As to conditions: in vivo, read-out: Vdss. The method, boiled down:
as §3

The subject of data set [15] is Plasma. Put plainly: Metabolic stability in human plasma assessed as compound remaining at 1000 ng/mL after 5 hrs. It is filed as ADME, cell-free.
Data set [16] in a line: Oral bioavailability in C57Bl/6 mouse at 9 mg/kg. The class given is ADME, organism-based. As to conditions: in vivo. The method, boiled down:
as §3

The subject of data set [17] is Mus musculus. Nature of the data set: Reduction of ovalbumin-induced IL-2 production in DO10.11 transgenic BALB/c mouse at 50 mg/kg, po administered 30 mins before ovalbumin challenge measured after 4 hrs by luminex single-bead analysis. The class given is functional, organism-based. Further details: dose 50 mg/kg. A digest of the protocol: as §4
Data set [18] can be described thus: Plasma concentration in DO10.11 transgenic BALB/c mouse at 50 mg/kg, po administered 30 mins before ovalbumin challenge measured after 4 hrs. Further details: dose 50 mg/kg, route oral. It is filed as ADME, organism-based.
The species entered for data set [19] is Homo sapiens. Put plainly: Selectivity ratio of IC50 for human cathepsin-K to IC50 for human cathepsin-S.
The nature of data set [20]: Drug degradation in NMRI mouse plasma at 1000 ng/mL after 4 hrs. It is filed as ADME, cell-free. As to conditions: read-out: Drug degradation. The method, boiled down: as §2

Chain of Cathepsin S (Homo sapiens, UniProt P25774) (P25774 whole entry): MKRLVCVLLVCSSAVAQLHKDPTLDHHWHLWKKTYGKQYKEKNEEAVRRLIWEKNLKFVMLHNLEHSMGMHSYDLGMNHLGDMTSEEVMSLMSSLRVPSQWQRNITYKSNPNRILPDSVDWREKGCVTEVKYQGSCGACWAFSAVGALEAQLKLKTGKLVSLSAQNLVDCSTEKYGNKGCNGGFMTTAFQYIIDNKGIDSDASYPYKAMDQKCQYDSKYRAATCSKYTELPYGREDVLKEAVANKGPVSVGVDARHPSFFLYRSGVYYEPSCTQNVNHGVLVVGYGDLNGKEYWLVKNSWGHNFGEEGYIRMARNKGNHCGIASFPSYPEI
Chain of Cathepsin S (Mus musculus, UniProt O70370) (O70370 whole entry): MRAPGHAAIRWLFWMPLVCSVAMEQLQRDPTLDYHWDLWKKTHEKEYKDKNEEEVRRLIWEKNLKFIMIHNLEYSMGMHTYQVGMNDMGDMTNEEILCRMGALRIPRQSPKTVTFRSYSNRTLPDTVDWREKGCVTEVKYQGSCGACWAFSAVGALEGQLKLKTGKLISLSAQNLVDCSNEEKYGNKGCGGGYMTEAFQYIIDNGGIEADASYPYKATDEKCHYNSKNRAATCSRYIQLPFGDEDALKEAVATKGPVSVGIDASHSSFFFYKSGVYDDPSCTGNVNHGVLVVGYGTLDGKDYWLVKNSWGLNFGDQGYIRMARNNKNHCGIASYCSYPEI
Chain of Procathepsin L (P07711 whole entry): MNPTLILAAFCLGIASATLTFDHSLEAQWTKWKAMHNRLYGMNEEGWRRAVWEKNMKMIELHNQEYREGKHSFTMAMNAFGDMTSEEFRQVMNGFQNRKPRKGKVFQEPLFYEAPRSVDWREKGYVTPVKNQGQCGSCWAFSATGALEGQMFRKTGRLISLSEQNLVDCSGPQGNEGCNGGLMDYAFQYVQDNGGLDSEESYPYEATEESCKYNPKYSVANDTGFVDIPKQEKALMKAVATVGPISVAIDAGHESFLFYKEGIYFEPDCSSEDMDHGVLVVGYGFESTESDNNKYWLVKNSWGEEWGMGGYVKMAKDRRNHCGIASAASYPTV

Consider `CC(=O)N1C[C@H](S(=O)(=O)c2ccccc2Cl)C[C@H]1C(=O)NC1(C#N)CC1`, for which the IC50 (in general, the concentration at which inhibition is half-maximal) in data set [1] is 0.002 µM; in [2], 0.019 µM; in [5], 29.7 µM; in data set [8], more than 25 µM; in data set [11], 47.6 µM; in data set [12] it was 0.001 µM. Further, in data set [3], the remaining at 4 h, 1000 ng/mL was found to be 72%. Besides, the half-life (usually the time in which the quantity being followed falls by half) in data set [4] is 18 min; in [10], 30 min. Moreover, the Activity entry in data set [6] is “Dose-dependent effect”. In data set [6], the 50% effect level (ED50) was put at a dose of 5 mg/kg. The clearance in data set [7] is 1.74 L/h/kg. Also, the AUC/dose in data set [9] stood at 309 ng·h/mL; in data set [13], 581 ng·h/mL. Besides, the Vd in data set [14] was determined as 0.5 L/kg. The Stability entry in data set [15] is on record as “Stable”. In data set [16], the bioavailability (commonly the share of a dose that reaches the circulation, judged against a reference dose that is usually intravenous) came to 53%.

Consider `N#CC1(NC(=O)[C@@H]2C[C@@H](S(=O)(=O)c3ccccc3C(F)(F)F)CN2)CC1`, for which the IC50 in data set [1] is 0.006 µM; in data set [2], 0.058 µM; in [5] it was more than 25 µM; in data set [8], more than 25 µM; in data set [11], more than 25 µM; in data set [12], 0.002 µM. The remaining at 4 h, 1000 ng/mL in [3] was 51%. Further, the half-life was 66 min in [4] and 54 min in data set [10]. In data set [7], the clearance stood at 0.096 L/h/kg. Moreover, the AUC/dose in [9] was determined as 7200 ng·h/mL; in [13], 10400 ng·h/mL. In addition, the Vd in [14] was 0.13 L/kg. Also, in data set [15], the Stability result is on record as “Stable”. In [16], this molecule registered a bioavailability of 69%. Moreover, the outcome in data set [17] was inactive. In [18], this molecule came in with a concentration at 4 h of 2.05 µg/mL.

Take `N#CCNC(=O)[C@@H]1C[C@@H](S(=O)(=O)c2ccccc2)C[C@H]1C(=O)N1CCOCC1`: the IC50 amounted to 0.001 µM in data set [1]; 0.023 µM in [2]; 11.7 µM in [5]; 15.5 µM in [8]; 6.2 µM in data set [11]; 0.0007 µM in [12]. In addition, in data set [3], the remaining at 4 h, 1000 ng/mL came out at 99%. The half-life in data set [4] is 18 min; in [10] it was 54 min. The Ratio IC50 in [19] is more than 20000. In data set [7], this molecule yielded a clearance of 2.34 L/h/kg. The values for the AUC/dose in data set [9] and in [13] were 77 ng·h/mL and 427 ng·h/mL, respectively. For the same molecule, the Vd in data set [14] turned out to be 0.5 L/kg. Further, the Stability result in data set [15] is on record as “Stable”. For the same molecule, in data set [16], the bioavailability was found to be 18%.

Turning to `N#CC1(NC(=O)[C@@H]2C[C@@H](S(=O)(=O)c3ccccc3Cl)CN2C(=O)c2ccccc2)CC1`, the IC50 in data set [1] was 0.001 µM; in [2] it was 0.015 µM; in data set [5] it was 6.8 µM; in data set [8], more than 25 µM; in [11], 35.2 µM; in [12], 0.0008 µM. Further, the metabolised at 4 h, 1000 ng/mL in [20] is more than 90%.

As to `N#CC1(NC(=O)[C@@H]2C[C@@H](S(=O)(=O)c3ccccc3Cl)CN2C(=O)C2CCCCC2)CC1`, the IC50 was 0.0002 µM in data set [1]; 0.002 µM in [2]; 8.3 µM in data set [5]; more than 25 µM in data set [8]; 0.0003 µM in data set [12]. Besides, the metabolised at 4 h, 1000 ng/mL in [20] is more than 90%.

The values above are taken from ChEMBL document CHEMBL3091448, “Identification of potent and selective cathepsin S inhibitors containing different central cyclic scaffolds” (J Med Chem, 2013).
